These results are taken from ChEMBL document CHEMBL3784946, “Antiviral Merosesquiterpenoids Produced by the Antarctic Fungus Aspergillus ochraceopetaliformis SCSIO 05702” (J Nat Prod, 2016).

Values after ≈ are worked out from the molar mass of the structure shown. Active and inactive are the calls of the source. The rule behind the calls is not given here. Where only a bound is given, the exact number is not on record here.

Data set [1] can be described thus: Selectivity index, ratio of CC50 for MDCK cells to IC50 for Influenza A virus H1N1 infected in MDCK cells. The format is functional. Put shortly: (§1)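 SI calculated as CC50 divided by IC50, both from the CPE-inhibition assay on MDCK cells. The underlying values are means of three independent experiments.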
Data set [2] relates to HL-60. The data set is described as follows: Cytotoxicity against human HL60 cells assessed as reduction in cell viability after 72 hrs by CCK8 assay. The format is functional, cell-based. Put shortly:
(§2)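 Cells grown in RPMI or DMEM with 10% FBS and 1% penicillin/streptomycin at 37 °C under 5% CO2. Seeded at 400–800 cells/well and exposed to graded compound concentrations or solvent control for 72 h. Viability read by CCK-8 absorbance at 450 nm, and IC50 derived from dose–response curves.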
(Formazan colour is commonly taken as a measure of viable cells.)

The test system of data set [3] is Mycobacterium tuberculosis. The data set is described as follows: Antitubercular activity against Mycobacterium tuberculosis H37Ra assessed as growth inhibition at 100 ug/ml after 7 days by Alamar blue assay. The format is functional, organism-based. The essentials:
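M. tuberculosis H37Ra exposed 7 days to material at 100 μg/mL (from 10 mg/mL DMSO stock; 1% v/v DMSO). Growth measured by Alamar Blue fluorescence, with inhibition expressed relative to bacteria-only controls.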
On the technique in general: Alamar Blue is a resazurin reagent that responds to reducing activity.

The subject of data set [4] is HT-29. The data set is described as follows: Cytotoxicity against human HT-29 cells assessed as reduction in cell viability after 72 hrs by CCK8 assay. The format is functional, cell-based. Put shortly:
as §2

Data set [5] deals with Influenza A virus. The data set can be described thus: Antiviral activity against Influenza A virus H1N1 infected in MDCK cells assessed as inhibition of virus-induced cytopathic effect after 48 hrs by crystal violet staining-based microplate reader analysis. The format is functional, organism-based. The essentials: (§3)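 Confluent MDCK monolayers infected with influenza virus for 1 h at 37 °C. Virus was removed, and cells were kept in RPMI 1640 with 4 μg/mL trypsin plus graded compound concentrations for 48 h at 37 °C. Cells were then fixed in 4% formaldehyde and stained with 0.1% crystal violet, with absorbance read at 570 nm. IC50 is the concentration giving 50% […] at 48 h. Values are means of three independent experiments.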
(In general: Protection from cytopathic effect is a common read-out in antiviral testing.)

The nature of data set [6]: Cytotoxicity against MDCK cells after 48 hrs by crystal violet staining-based microplate reader analysis. The format is cell-based, Canis lupus familiaris. Conditions: dog. The essentials:
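CC50 taken from the CPE-inhibition assay format on MDCK cells, with crystal violet read-out. Values are means ± SD of three independent experiments.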

In data set [7] the test system is HeLa. The data set can be described thus: Cytotoxicity against human HeLa cells assessed as reduction in cell viability after 72 hrs by CCK8 assay. The format is functional, cell-based. Put shortly: as §2
Data set [8] concerns U-937. The data set is described as follows: (§4) Cytotoxicity against human U937 cells assessed as reduction in cell viability after 72 hrs by CCK8 assay. The format is functional, cell-based. The essentials:
as §2

Data set [9] concerns Staphylococcus aureus. The data set can be described thus: Antibacterial activity against Staphylococcus aureus assessed as growth inhibition at 0.01 to 100 ug/ml after 24 hrs by agar dilution method. The format is functional, organism-based. The essentials: (§5)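 Bacteria grown on LB agar plates at 37 °C. Samples were dissolved in DMSO and serially diluted 2-fold from 100 to 0.01 μg/mL. 5 μL of each dilution was loaded onto a 5 mm paper disk placed on the plate. After 24 h, inhibition zone diameters (mm) were recorded. MIC was the lowest concentration with no visible growth. Ciprofloxacin lactate served as positive control.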

Data set [10] can be described thus: Selectivity index, ratio of CC50 for MDCK cells to IC50 for Influenza A virus H3N2 infected in MDCK cells. The format is functional. The essentials: as §1
Data set [11] deals with Influenza A virus H3N2. The data set can be described thus: Antiviral activity against Influenza A virus H3N2 infected in MDCK cells assessed as inhibition of virus-induced cytopathic effect after 48 hrs by crystal violet staining-based microplate reader analysis. The format is functional, organism-based. The essentials: as §3
For data set [12], the system named is Escherichia coli. The data set can be described thus: Antibacterial activity against Escherichia coli assessed as growth inhibition at 0.01 to 100 ug/ml after 24 hrs by agar dilution method. The format is functional, organism-based. Put shortly: as §5
Data set [13] has as its system A549. The data set can be described thus: Cytotoxicity against human A549 cells assessed as reduction in cell viability after 72 hrs by CCK8 assay. The format is functional, cell-based. The essentials: as §2
A short description of data set [14]: as §4. The format is functional, cell-based. Conditions: U-937, 72 h. Put shortly: as §2
Data set [15] has as its system Staphylococcus aureus. The data set is described as follows: Antibacterial activity against Staphylococcus aureus after 24 hrs by agar dilution method. The format is functional.
Data set [16] concerns Mycobacterium tuberculosis. The data set can be described thus: Antitubercular activity against Mycobacterium tuberculosis H37Ra after 7 days by Alamar blue assay. The format is functional. Conditions: 168 h. The essentials: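 M. tuberculosis H37Ra exposed 7 days to 2-fold dilution series from 100 μg/mL downward (10 mg/mL DMSO stock; 1% v/v DMSO at top). Growth measured by Alamar Blue fluorescence.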

For the compound `CC[C@H]1O[C@@H]2O[C@H](/C=C/C=C/C=C/c3oc(=O)cc(OC)c3C)[C@H](O)[C@]2(C)[C@@]1(C)O`, the “Ratio CC50/IC50” value worked out at 0.44 in data set [1] and 0.29 in data set [10]. The outcome in [2], in data set [4], in data set [7], in [8] and in data set [13] was inactive. In addition, the “growth inhibition (GI)” value in [3], in [9] and in data set [12] was “inactive” throughout. Also, the 50% inhibitory concentration (IC50) in data set [5] was 540 nM; in [11] it was 840 nM. This compound also came in with a CC50 at 48 h in data set [6] of 240 nM.
`CO[C@H]1c2c(c(C)c(C)oc2=O)O[C@@]2(C)[C@H]1[C@@H](C)[C@]1(O)CC(=O)C(C)(C)C(=O)[C@@]1(O)[C@H]2O`: the outcome in data set [2], in data set [4], in data set [7], in [8] and in data set [13] was inactive. For the same compound, the “growth inhibition (GI)” value in [3], in data set [9] and in [12] was “inactive” each time. Further, the IC50 was greater than 20000 nM in data set [5] and 12200 nM in data set [11]. The compound further registered a CC50 at 48 h in data set [6] of 20900 nM. For the same compound, the “Ratio CC50/IC50” value in data set [10] was 1.71.
With `CC(=O)O[C@H]1C(=O)[C@@]2(C)[C@H]([C@H](OC(=O)c3ccccc3)[C@]3(O)C[C@H](OC(=O)[C@H](O)[C@@H](NC(=O)c4ccccc4)c4ccccc4)C(C)=C1C3(C)C)[C@]1(OC(C)=O)CO[C@@H]1C[C@@H]2O` [PACLITAXEL], the half-inhibitory concentration (IC50) in data set [4] (HT-29, 72 h) came to 3.04 nM; in data set [14], 1.66 nM.
As for `Cc1oc(=O)c2c(c1C)O[C@@]1(C)[C@@H]([C@@H](C)[C@]3(O)CC(=O)C(C)(C)C(=O)[C@@]3(O)[C@H]1O)[C@H]2O`, the outcome in [2], in data set [4], in [7], in [8] and in data set [13] was inactive. In addition, the “growth inhibition (GI)” value in data set [3], in [9] and in [12] was “inactive” throughout.
In data set [15], `CC(O)C(=O)O.O=C(O)c1cn(C2CC2)c2cc(N3CCNCC3)c(F)cc2c1=O` [CIPROFLOXACIN LACTATE] yielded an MIC of 1.25 µg/mL.
For `Cc1oc(=O)c2c(c1C)O[C@]1(C)[C@H](O)C[C@@]3(O)C(C)(C)C(=O)CC[C@]3(C)[C@H]1C2`, the result in data set [2], in [4], in [7], in data set [8] and in [13] was inactive. Further, the “growth inhibition (GI)” value in [3], in data set [9] and in [12] was “inactive” throughout.
Turning to `CC[C@H]1O[C@@H]2O[C@H](/C=C/C=C\C=C\c3oc(=O)cc(OC)c3C)[C@H](O)[C@]2(C)[C@@]1(C)O`, the “Ratio CC50/IC50” value turned out to be 2.35 in data set [1] and 0.81 in [10]. Further, the result in data set [2], in [4], in data set [7], in data set [8] and in data set [13] was inactive. The “growth inhibition (GI)” value in data set [3], in data set [9] and in data set [12] was “inactive” throughout. In addition, the values for the IC50 in [5] and in data set [11] were 230 nM and 660 nM, respectively. The same compound came in with a cytotoxic concentration (CC50) at 48 h in data set [6] of 540 nM.
Regarding `Cc1oc(=O)c2c(c1C)O[C@@]1(C)C(=C2)[C@@H](C)[C@]2(O)CC(=O)C(C)(C)C(=O)[C@@]2(O)[C@H]1O`, the result in data set [2], in [4], in [7], in data set [8] and in data set [13] was inactive. Moreover, the “growth inhibition (GI)” value in data set [3], in [9] and in data set [12] was “inactive” throughout.
Consider `Cc1oc(=O)c2c(c1C)O[C@@]1(C)[C@H](C2)[C@@H](C)[C@]2(O)CC(=O)C(C)(C)C(=O)[C@@]2(O)[C@H]1O`, for which the result in data set [2], in data set [4], in [7], in data set [8] and in [13] was inactive. For the same compound, the “growth inhibition (GI)” value in data set [3], in [9] and in data set [12] was “inactive” in each case.
On to `CC[C@H]1O[C@@H]2O[C@@H]3[C@H](O)[C@@H](/C=C/C=C/c4oc(=O)cc(OC)c4C)O[C@@H]3[C@]2(C)[C@@]1(C)O`, for which the result in data set [2], in data set [4], in data set [7], in data set [8] and in data set [13] was inactive. Moreover, the “growth inhibition (GI)” value in data set [3], in data set [9] and in data set [12] was “inactive” throughout.
`NNC(=O)c1ccncc1` [ISONIAZID]: in [16], the MIC90 came to 2.04 µM (≈ 0.28 µg/mL).
With `CCOC(=O)C1=C[C@@H](OC(CC)CC)[C@H](NC(C)=O)[C@@H](N)C1` [OSELTAMIVIR], the IC50 in [5] worked out at 16.9 nM; in data set [11] it was 18.5 nM.

Broadly, the IC50 is the concentration at which inhibition is half-maximal. As usually defined, the CC50 is the concentration that lowers cell viability or growth by half. As a reminder, the MIC is the least concentration at which growth counts as inhibited. Low readings indicate a more susceptible organism, high ones a less susceptible organism. A word on the MIC90: it is an inhibitory concentration at the 90% level, which refers to growth in some studies and to a panel of isolates in others. Read a high MIC90 as lower susceptibility.
